Experimental data from ChEMBL document CHEMBL1157373, “Dual targeting of DNA gyrase and topoisomerase IV: target interactions of heteroaryl isothiazolones in Staphylococcus aureus” (Antimicrob Agents Chemother, 2007).
Converted amounts (≈) assume the structure as drawn.

Assays:
[1] = test system: Staphylococcus aureus; assay: Antibacterial activity against Staphylococcus aureus ATCC 29213 after 24 hrs by broth microdilution method; format: functional; conditions: ATCC 29213, 24 h
How it was run: (§1)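 Broth microdilution per CLSI guidelines. MIC taken as the lowest concentration preventing visible growth at 24 h. Each MIC determined at least twice.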

[2] = test system: Staphylococcus aureus; assay: Antibacterial activity against Staphylococcus aureus ACH-0203 isolate with gyrA Ser84Leu and grlA Ser80Phe, Ala116Val mutant after 24 hrs by broth microdilution method; format: functional; how it was run: as §1
[3] = test system: Staphylococcus aureus; assay: (§2) Antibacterial activity against Staphylococcus aureus ACH-0129 isolate with gyrA Ser84Leu, Glu88Val and grlA Ser80Phe, Ala116Val mutant after 24 hrs by broth microdilution method; format: functional
[4] = test system: Staphylococcus aureus; assay: as §2; format: functional; remark: listed apart in the source
[5] = test system: Staphylococcus aureus; assay: Antibacterial activity against Staphylococcus aureus BSA678 isolate with gyrA Ser84Leu, Ser85Pro and grlA Ser80Phe, Glu84Lys mutant after 24 hrs by broth microdilution method
[6] = test system: Staphylococcus aureus; assay: Antibacterial activity against Staphylococcus aureus ACH-0206 isolate with gyrA Ser84Leu mutant after 24 hrs by broth microdilution method; format: functional; how it was run: as §1
[7] = test system: Staphylococcus aureus; assay: Antibacterial activity against Staphylococcus aureus ACH-0231 isolate with gyrA Ser84Leu, Glu88Lys and grlA Ser80Tyr, Glu84Gly mutant after 24 hrs by broth microdilution method; format: functional
[8] = test system: Staphylococcus aureus; assay: Antibacterial activity against Staphylococcus aureus ACH-0216 isolate with grlA Ser80Phe mutant after 24 hrs by broth microdilution method; format: functional; how it was run: as §1
[9] = test system: Staphylococcus aureus; assay: Antibacterial activity against Staphylococcus aureus ACH-0201 isolate with gyrA Ser84Leu, Glu88Val and grlA Ser80Phe, Ala116Val mutant after 24 hrs by broth microdilution method; format: functional
[10] = test system: Staphylococcus aureus; assay: Antibacterial activity against Staphylococcus aureus ATCC 33591 isolate after 24 hrs by broth microdilution method; format: functional; conditions: ATCC 33591, 24 h; how it was run: as §1
[11] = test system: Staphylococcus aureus; assay: Antibacterial activity against Staphylococcus aureus ACH-0218 isolate with grlA Glu84Lys mutant after 24 hrs by broth microdilution method; format: functional; how it was run: as §1
[12] = test system: Staphylococcus aureus; assay: Antibacterial activity against Staphylococcus aureus ACH-0141 isolate with gyrA Ser84Leu, Glu88Val and grlA Ser80Phe, Ala116Val mutant after 24 hrs by broth microdilution method; format: functional
[13] = test system: Staphylococcus aureus; assay: Antibacterial activity against Staphylococcus aureus ACH-0204 isolate with gyrA Ser84Leu mutant after 24 hrs by broth microdilution method; format: functional; how it was run: as §1
[14] = test system: Staphylococcus aureus; assay: Antibacterial activity against Staphylococcus aureus ACH-0210 isolate with gyrA Ser84Leu and grlA Ser80Phe mutant after 24 hrs by broth microdilution method; format: functional
[15] = test system: Staphylococcus aureus; assay: Antibacterial activity against Staphylococcus aureus ACH-0126 isolate with gyrA Ser84Leu and grlA Ser80Phe mutant after 24 hrs by broth microdilution method; format: functional
[16] = test system: Staphylococcus aureus; assay: Antibacterial activity against Staphylococcus aureus ACH-0186 isolate with gyrA Ser84Leu and grlA Ser80Phe, Ala116Val mutant after 24 hrs by broth microdilution method; format: functional
[17] = test system: Staphylococcus aureus; assay: Antibacterial activity against Staphylococcus aureus ACH-0192 isolate with gyrA Ser84Leu and grlA Ser80Phe, Ala116Val mutant after 24 hrs by broth microdilution method; format: functional
[18] = test system: Staphylococcus aureus; assay: Antibacterial activity against Staphylococcus aureus ACH-0221 isolate with gyrA Ser84Leu mutant after 24 hrs by broth microdilution method; format: functional; how it was run: as §1
[19] = test system: Staphylococcus aureus; assay: Antibacterial activity against Staphylococcus aureus ATCC 700699 isolate with gyrA Ser84Leu, Glu409Lys and grlA Ser80Phe mutant after 24 hrs by broth microdilution method; format: functional; conditions: ATCC 700699, 24 h
[20] = test system: Staphylococcus aureus; assay: Antibacterial activity against Staphylococcus aureus BSA643 isolate with gyrA Ser84Leu and grlA Ser80Tyr, Glu84Gly mutant after 24 hrs by broth microdilution method; format: functional
[21] = test system: Staphylococcus aureus; assay: Antibacterial activity against Staphylococcus aureus NY2746 isolate with gyrA Ser84Leu and grlA Ser80Phe mutant after 24 hrs by broth microdilution method; format: functional

## Cc1cc(-c2cc3c(cc2F)c(=O)c2c(=O)[nH]sc2n3C2CC2)ccn1
[1]
  MIC: 0.008 µg/mL (≈ 0.0218 µM)
[2]
  MIC: 2 µg/mL (≈ 5.44 µM)
[3]
  MIC: 4 µg/mL (≈ 10.9 µM)
[4]
  MIC: 4 µg/mL (≈ 10.9 µM)
[5]
  MIC: 4 µg/mL (≈ 10.9 µM)
[6]
  MIC: 0.03 µg/mL (≈ 0.0817 µM)
[7]
  MIC: 16 µg/mL (≈ 43.5 µM)
[8]
  MIC: 0.016 µg/mL (≈ 0.0435 µM)
[9]
  MIC: 8 µg/mL (≈ 21.8 µM)
[10]
  MIC: 0.004 µg/mL (≈ 0.0109 µM)
[11]
  MIC: 0.08 µg/mL (≈ 0.218 µM)
[12]
  MIC: 16 µg/mL (≈ 43.5 µM)
[13]
  MIC: 0.03 µg/mL (≈ 0.0817 µM)
[14]
  MIC: 0.5 µg/mL (≈ 1.36 µM)
[15]
  MIC: 0.5 µg/mL (≈ 1.36 µM)
[16]
  MIC: 0.5 µg/mL (≈ 1.36 µM)
[17]
  MIC: 2 µg/mL (≈ 5.44 µM)
[18]
  MIC: 0.03 µg/mL (≈ 0.0817 µM)
[19]
  MIC: 0.25 µg/mL (≈ 0.68 µM)
[20]
  MIC: 0.25 µg/mL (≈ 0.68 µM)
[21]
  MIC: 0.5 µg/mL (≈ 1.36 µM)
